From the EternaBench riboswitch data

Tested on: MS2 coat protein
Test: apparent Kd, MS2 coat protein; higher = weaker binding; RNA-MaP array; FMN 200 µM where present
In short: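 Binding was read on Illumina sequencing-chip clusters where stalled E. coli RNA polymerase had transcribed each design. A titration of SNAP-549-labelled MS2 coat protein began at 0.7 or 1.5 nM and doubled to 3 µM, once without ligand and once with constant ligand, in 100 mM Tris-HCl pH 7.5, 80 mM KCl, 4 mM MgCl2, BSA, DTT, yeast tRNA and Tween-20. The apparent Kd is the median of filtered per-cluster binding-curve fits, based on green signal normalised to red-channel RNA signal and control-cluster median Fmax.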

[1] = designed as: OFF switch for flavin mononucleotide, no ligand
[2] = ligand present: flavin mononucleotide, designed as: OFF switch for flavin mononucleotide
[3] = designed as: ON switch for flavin mononucleotide, no ligand
[4] = ligand present: flavin mononucleotide, designed as: ON switch for flavin mononucleotide

| Sequence | apparent Kd [1] [nM] | apparent Kd [2] [nM] | apparent Kd [3] [nM] | apparent Kd [4] [nM] |
| --- | --- | --- | --- | --- |
| AGCGGCGCGGGCCACCGCAGAACCAGAAGGACAUGAGGAUCACCCAUGUAGCAGAACAGGGCGGUGUAGGAUAUGGCAGGCUCG | 29.4 | 52.3 | – | – |
| AUAUCUCCCUAGAAGGUGGAACGACAAUUGCAUCACGUAGUUGGCGAUCCAAGGAUAUGGGACAUGAGGAUCACCCAUGUGGAU | – | – | 16.4 | 8.81 |
| GUAUAUCACUAAGGAUAUCUGUAUUUUGUUGAAACAUGAGGAUCACCCAUGUUCAUGAAAUUAUAGGAGAAGGUAGAGAUAUAC | – | – | 4.96 | 4.57 |
| GCCUAGCCCAAGCCCACGGCAUCACAGGAUAUGCCGAUAACAUGAGGAUCACCCAUGUCAACUCCGCAGAAGGGUGAUAUCGUG | – | – | 75.9 | 10 |
| AGAUCGACUGUGAGGAUAUUGACCGGACGACCCAUCGAGAAGGCACAUGAGGAUCACCCAUGUGAGUCGGUUUA | 15.5 | 17 | – | – |
| GCACGGUAUGUAGGAUAUGCAUAGCAUUGCUAUGCAGAAGGACAUGAGGAUCACCCAUGUAUGUAUUCCAUACAAUUCCCGUGC | 5.41 | 5.82 | – | – |
| UCAUGGUAGCAGGAUAUGCUUGUAAUUUUUUUUGCAGAAGGGCUUACAUGAGGAUCACCCAUGUGUUAGGUCUA | 32.8 | 46.7 | – | – |
| CCGGAAAUGCAGGAUAUCGUAUCGGAUACGAUACGAGAAGGGUAUACAUGAGGAUCACCCAUGUGUCCUCCCGG | 38.3 | 109 | – | – |
| AAUUAACUCACAGGAUAUAGCAGAGGUCGAGUGUACUUACAGGCGACGAGGCUAGAAGGGUGACCACAUGAGGAUCACCCAUGU | – | – | 621 | 103 |
| CUGAGUAGUCAGGAUAUGUGGUACAAAAGUACUGCAGAAGGGAUUACAUGAGGAUCACCCAUGUUUUCUUCAUG | – | 125 | – | – |
| GCGCACUAAGUGAGGAUAUCGAUUUUUUUUAGGAUCGAGAAGGCACAUGAGGAUCACCCAUGUUUGACGUGCGC | 15.5 | 15.2 | – | – |
| UUACUACAUGAGGAUCACCCAUGUCAGGAUAUUGUAUAUGCCUUGGAAUACGUGUUUACAAGAAGGGACUAUAU | 24.1 | 25.4 | – | – |
| GCACAUGAGGAUCACCCAUGUGGUCCAGAAGGCCAGAGGACUUGCUUUUAGCAAGUCCUUCAAAUGGAGGAUAUGGAGGGUUCU | – | – | 237 | 42 |
| GCCAUCCUAUGAGGAUAUGACACCGAAACGGUGUCAGAAGGCAUGUCGAUAGACAUGAGGAUCACCCAUGUUUACAGGAUGGCA | – | – | 132 | 22 |
| GGGUUUGGUGUGAGGAUAUGUUUGGGUAAACCCGGGCAGAAGGCACAUGAGGAUCACCCAUGUAAGCCGGGCCC | 14.9 | 14.7 | – | – |
| UCGAACUUUCAUGAAAUUCGCACAUGAGGAUCACCCAUGUACGAGGAUAUGUACUUAAACGGCUAACAGAAGGCGUACUGGGCA | 105 | 71.8 | – | – |
| GUGGAGUACGUAGGAUAUGUAGGAUAUUCCUACAUGAGGAUCACCCAUGUUAGCAUGGAAGAAGGACAGAAGGACGUGCUCCAG | – | – | 1180 | 15 |
| GAGUGCUGAGGAUAUACAUGAGGAUCACCCAUGUGCUUCAGCUAGGAGACUAGCAUUGGUAGAAGGCAGUACUC | 11.2 | 46 | – | – |
| UUGCACGUCGUAGGAUAUGUAGGAUAUUCCUACAUGAGGAUCACCCAUGUUGACAUGGAAGAAGGACAGAAGGACGAUGUCCAU | – | – | 686 | 10.9 |
| CUUUUGUGAGGAUAUCAGUAGUAAAAUAAUAAAAUAACUACUGAGAAGGCACAUGAGGAUCACCCAUGUUCCUC | 32.5 | 161 | – | – |
| CGGCAUCAUGUAGGAUAUGCGUGGCGAAGCUAUGCAGAAGGACAUGAGGAUCACCCAUGUCUUACCUAGCGUACUAGGUUGCCG | 6.37 | 16.1 | – | – |
| GUGCAUUCGUAGAAGGGUGACAUGAGGAUCACCCAUGUGCGCUGGGCUCGGGAGGCAUCAGCGCCACAGGAUAUACGAAGCACC | – | – | 66.8 | 48.6 |
| UUUUUGUCAGGAUAUCCACCCACCACCUUCGGGUGGUGGGUGGAGAAGGGACAUGAGGAUCACCCAUGUAGUUU | 74.6 | 221 | – | – |
| GAAUUCGCAUGAGGAUAUGCACUCAUUUCAUGUGCAGAAGGUAUAUCAUUAGACAUGAGGAUCACCCAUGUAUUGGUCAUUAAC | – | – | 15.2 | 14 |

| Sequence | apparent Kd [1] [nM] | apparent Kd [2] [nM] | apparent Kd [3] [nM] | apparent Kd [4] [nM] |
| --- | --- | --- | --- | --- |
| AGAAUGGGCGAGAAGGGAGUACAUGAGGAUCACCCAUGUGGUUCAUGGUGCUCAGGAUAUCGAUAGACCAAGGAGAGCCUUUGG | 21.9 | 185 | – | – |
| UGUUACUAGUAAGGAUAUACUUGCAAUUAGCUUGUAGAAGGUACAGUCUUUUGUAUAACAUGUUUACAUGAGGAUCACCCAUGU | – | – | 10.4 | 9.05 |
| GUUGUGUAAGGAGGAUAUGAGCUGAAACUCUUACAUGAGGAUCACCCAUGUCCGUAACUCAGGCAUCAGAAGGCCUAACGCAUU | – | – | 686 | 23 |
| GAUUACAAGUAAGGAUAUGUAUAUGAAACAUAUACAGAAGGUACAUGAGGAUCACCCAUGUUCUUGCAACGCGAAUAUGUAAUC | 17.2 | 21.6 | – | – |
| CGCUAUGACAUAGGAUAUUGAUACAUGAGGAUCACCCAUGUCAACCAUGAAGCUCGAUUUGUUGACAAGAAGGAUGUGGUAGCG | – | – | 165 | 44.7 |
| CCGCAAAUGGAGGAUAUCGUAUCGGAUACGAUACGAGAAGGCUAAACAUGAGGAUCACCCAUGUGUCCUAGCGG | 14 | 15.5 | – | – |
| AGCGCCAUCGUGAGAUGGCGUAUUACAUGAGGAUCACCCAUGUAGGAUAUCGAUUGCUUUGCAGUCGAGAAGGACAUGUUCUUG | 51.5 | 91.7 | – | – |
| GCACUGGAUGUAGGAUAUCAGGACGAUAAGUCCUGAGAAGGACAUGAGGAUCACCCAUGUGACUCAUAACCAGUGCAUAAUAUA | 27 | 142 | – | – |
| UUCUAGCUCACAGGAUAUGGGUAUCGACGAUGCCCAGAAGGGUGAUUUGGCACAUGAGGAUCACCCAUGUGGGCGCUUGAAUAU | – | – | 45 | 98 |
| UCUUAAGGAGGAUAUACAUGAGGAUCACCCAUGUAUGACCGCAGGGCGUCCUUGUAUCGUAGAAGGCCUCGGUA | 33.3 | 43.6 | – | – |
| GACAUGAGGAUCACCCAUGUCCAUGCAAGAGUAGUUGAGACCAGAAGGACCGUGCGGAGCGCAGGGUAGGAUAUGGAGCCCUCA | – | – | 32.4 | 9.46 |
| CGCGGACAAGAGAAGGCCAGACCUCGGAACUUGAGGCACCGCUAGGCAUGGAGGAUAUCUUGACAUGAGGAUCACCCAUGUACA | – | – | 86.3 | 18.1 |
| GCACUUUUAUUUGAACCGUUUCGAACAUGAGGAUCACCCAUGUAGGAUAUGCUAAAAGUUGUGAUGCAGAAGGACAUUAAGUGC | 6.94 | 7.5 | – | – |
| AAAGAGUCAGGAUAUUCGUAUAGAGUAGCGCGACUCUAUACGAAGAAGGGACAUGAGGAUCACCCAUGUAAAAA | 28.1 | 45.6 | – | – |
| CUGCCUUAUGUAGGAUAUGCAUAGCAUUGCUAUGCAGAAGGACAUGAGGAUCACCCAUGUAUGUAAUCAAUACAUAUCUGGCAG | 20.4 | 119 | – | – |
| GCAAACACAUGAGGAUCACCCAUGUGGAAAGAGCAAUUAGGCUAGGAUAUUCAUGUCGUUUGCAAGAAGAAGGAGCCAUAGUGG | – | – | 560 | 157 |
| AUCGUGCAGCUUUGCUGUACGCGUACAUGAGGAUCACCCAUGUAGGAUAUGGUAGGCAAAGCUUACUAGAAGGAUAUAGUGAUC | 61.9 | 54 | – | – |
| CUGCGGUAGGAGAAGGACGGCGGGUUCUUUUCGUACAUGAGGAUCACCCAUGUAGGAUAUCCUACCUCAGGCGGCCUACUACAG | 5.89 | 7.42 | – | – |
| CGUAUGUCAGGAUAUGCGUAUGCCACCCAGGACGGGCGGCAGCAGAAGGGACAUGAGGAUCACCCAUGUUCGGG | 75 | 68.4 | – | – |
| GUAAUAAAGAUCCAAUUAUACUACAUGAGGAUCACCCAUGUGCAGGAUAUCGAGAGUUUAUAAUUCGAGAAGGGCAAAUUCAUU | 73 | 159 | – | – |
| GCGUUCUUGUAGAAGGUACAUACGACAUCUUAUAAACGCAUGACACAUGAGGAUCACCCAUGUUGUAAGGAUAUACAUGAACGC | – | – | 8.88 | 8.05 |
| UUACUAUUGGAGAAGGGUCGAUCAUAUAGAAUGACAGGAUAUCCAACAUGAGGAUCACCCAUGUGUCACCCAUAUGAGGAUCAC | 34.3 | 52.4 | – | – |
| CCUCCACAUGAGGAUCACCCAUGUCAGGAUAUCGUGUGUGCUUUUUCGGUCUUUCGUGCGAGAAGGGACGUCUG | 27.6 | 26.7 | – | – |
| ACAUGAUAUGUAGGAUAUCACUACUUGUGUUAUAAAAUUGUAAUUUAGGAUUGAGAAGGACAUUUACAUGAGGAUCACCCAUGU | 14.7 | 11.6 | – | – |
